“Also recorded” adds a separate entry of the source.
Experiments:
[1] = tested on: human foreskin fibroblasts (HFF); assay: Mammalian cell cytotoxicity screen; type: cell-based; conditions: Fibroblast, 24 h, read-out: HFF IC50
Outline: (§1)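 HFF and U-20S were kept in DMEM with 10% heat-inactivated bovine serum, 2 mM L-glutamine, penicillin/streptomycin, 10% Medium 199 and gentamicin, at 36.5 °C with 5% CO2. Confluent cells (~20,000/well plated) were treated with 0–100 µM test compound for 24 h in duplicate. Alamar Blue (0.5 mM resazurin, 4 h, 37 °C) was read at ex 530/25, em 590/25; untreated cells defined 100% viability.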

[2] = Metabolic stability in human liver microsomes; type: in vitro ADME
Outline: (§2)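 Test compound (1 µM) was incubated with human or mouse liver microsomes (0.4 mg/mL protein) at 37 °C. Reactions were started with an NADPH-regenerating system and quenched at 2, 30 and 60 min. Remaining compound was quantified by LCMS to derive half-life, in vitro intrinsic clearance and predicted hepatic extraction ratio.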

[3] = tested on: RH-dTom tachyzoites in pre-treated HFF cells; assay: Host cell; type: cell-based, Toxoplasma gondii
Outline: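 HFF were grown to confluence in 96-well plates and exposed to 10 µM test compound for 24 h at 37 °C, in triplicate. Cells were washed twice with D10 medium, then infected with RH-dTom tachyzoites. Parasite growth was followed by fluorescence for 5 days post-infection and expressed relative to control.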

[4] = tested on: human osteosarcoma cells (U-20S); assay: Mammalian cell cytotoxicity screen; type: cell-based; conditions: U2OS, 24 h, read-out: U2OS IC50
Outline: as §1

human albumin = human albumin (Homo sapiens, UniProt P02768); assay: Chromatography-based protein binding; type: in vitro ADME; conditions: estimated by chromatographic method, human albumin column
Sequence of human albumin (P02768 25-609): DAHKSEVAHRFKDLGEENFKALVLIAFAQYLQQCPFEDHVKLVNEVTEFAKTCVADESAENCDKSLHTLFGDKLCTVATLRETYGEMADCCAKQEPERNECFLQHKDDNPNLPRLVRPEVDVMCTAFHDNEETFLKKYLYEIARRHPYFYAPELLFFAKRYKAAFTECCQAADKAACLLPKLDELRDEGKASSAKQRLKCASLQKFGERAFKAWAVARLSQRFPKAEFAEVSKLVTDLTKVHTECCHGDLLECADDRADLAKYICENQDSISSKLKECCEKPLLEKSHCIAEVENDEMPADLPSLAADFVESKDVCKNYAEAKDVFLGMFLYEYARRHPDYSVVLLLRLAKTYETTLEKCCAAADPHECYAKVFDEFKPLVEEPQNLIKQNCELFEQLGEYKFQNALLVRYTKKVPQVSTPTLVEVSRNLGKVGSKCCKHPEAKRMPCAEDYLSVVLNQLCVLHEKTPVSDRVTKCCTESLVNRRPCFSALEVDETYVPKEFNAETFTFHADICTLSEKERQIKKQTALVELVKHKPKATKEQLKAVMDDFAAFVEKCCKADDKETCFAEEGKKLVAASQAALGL
Outline: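 Plasma protein binding was estimated chromatographically on a human albumin column. Retention was correlated against a standard series of compounds with known cPPB values.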

[5] = tested on: human liver cells (HC-04); assay: Mammalian cell cytotoxicity screen; type: cell-based; conditions: HC04, 24 h, read-out: HCO4 IC50
Outline: (§3)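 HEK-293 and HC-04 were kept in DMEM with 10% heat-inactivated bovine serum, 2 mM L-glutamine, penicillin/streptomycin and gentamicin (no Medium 199), at 36.5 °C with 5% CO2. Cells (~20,000/well) were grown to confluence, then treated with 0–100 µM test compound for 24 h in duplicate. Alamar Blue (0.5 mM resazurin, 4 h, 37 °C) was read at ex 530/25, em 590/25; viability was relative to untreated cells (100%).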

[6] = tested on: murine macrophages (NR-9456); assay: Mammalian cell cytotoxicity screen; type: cell-based; conditions: Mus musculus, Macrophage, 24 h, read-out: NR-9456 IC50
Outline: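 Murine macrophages NR-9456 were maintained with added 1 mM sodium pyruvate and plated at ~20,000/well to confluence. They were exposed to 0–100 µM test compound for 24 h in duplicate. Resazurin (0.5 mM) was added for 4 h at 37 °C with 5% CO2, and fluorescence was read at ex 530/25, em 590/25. Viability was normalised to no-compound wells (100%).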

PRU T. gondii = assay: T. gondii growth inhibition in vitro screen, PRU-dTom strain; type: cell-based, Toxoplasma gondii; conditions: for IC50: Toxoplasma gondii, 120 h, read-out: PRU T. gondii IC50; for activity against PRU T. gondii (in words): PRU strain
Outline: (§4)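 HFF (~20,000/well) were grown to confluence, then infected with dTomato-expressing tachyzoites: RH 2000/well for 24 h, or PRU 8000/well for 48 h, at 37 °C. Medium was replaced and test compound in DMSO added at 0–100 µM in duplicate, with pyrimethamine as positive control. Fluorescence (ex 530/25, em 590/25) was read over 5 days; IC50 was the concentration halving RFU at day 5.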

[7] = Kinetic aqueous solubility by nephelometry; type: physicochemical; conditions: PBS pH 6.5, pH 6.5, aqueous buffer, kinetic from dmso stock
Outline: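 Kinetic solubility was determined by nephelometry after 30 min at room temperature. A solubility range was reported.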

[8] = Metabolic stability in mouse liver microsomes; type: in vitro ADME
Outline: as §2

RH-dTom tachyzoites = assay: Extracellular parasite pre-treatment assay; type: cell-based; conditions: Toxoplasma gondii, read-out: parasite growth, % of control
Outline: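 RH-dTom tachyzoites were isolated from culture and resuspended in D10 medium at 10e6/mL. They were exposed to 10 µM test compound for 4 h, then centrifuged and washed twice. Confluent HFF in 96-well plates were infected with 2000 treated tachyzoites per well. Parasite growth was read by fluorescence at 5 days post-infection and expressed relative to control.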

[9] = tested on: Salmonella typhimurium (TA100 strain); assay: Bacterial reverse mutation assay; type: cell-based; conditions: 0.75 μM (ca. 3x average T. gondii IC50)
[10] = tested on: human embryonic kidney cells (HEK-293); assay: Mammalian cell cytotoxicity screen; type: cell-based; conditions: HEK293, 24 h, read-out: HEK293 IC50
Outline: as §3

RH T. gondii = assay: T. gondii growth inhibition in vitro screen, RH-dTom strain; type: cell-based, Toxoplasma gondii; conditions: for activity against RH T. gondii (in words): primary screen
Outline: as §4

ME49 strain T. gondii = assay: In vivo survivorship challenge in murine model; design: species or system Toxoplasma gondii
Outline: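 Female Swiss Webster mice, 2 months old, were infected intraperitoneally with 5000 ME49 tachyzoites. Dosing started simultaneously: test compound 5 mg/kg (n = 10), pyrimethamine 5 mg/kg (n = 20) or solvent (n = 24), IP once daily for 10 days. Vehicle was 5% DMSO, 47.5% propylene glycol, 47.5% Kollisolv. Mice were weighed daily; survival was followed over 40 d by Kaplan-Meier.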

T. gondii = conditions: ref Sanford et al., 2018; cited from earlier work

In the case of CC(C)(C)C1=CC(=NNC(=O)c2ccccc2)C=C(C(C)(C)C)C1=O [KGW15, N'-(3,5-di-tert-butyl-4-oxocyclohexa-2,5-dien-1-ylidene)benzohydrazide], the IC50 [1] is reported as > 100 µM.

For Cc1ccc(C(=O)NN=C2C=C(C(C)(C)C)C(=O)C(C(C)(C)C)=C2)cc1 [KGW42, N'-(3,5-di-tert-butyl-4-oxocyclohexa-2,5-dien-1-ylidene)-4-methylbenzohydrazide], the IC50 [1] was > 100 µM.

For CC(C)(C)C1=CC(=NNC(=O)c2ccc(O)cc2)C=C(C(C)(C)C)C1=O [KGW43, N'-(3,5-di-tert-butyl-4-oxocyclohexa-2,5-dien-1-ylidene)-4-hydroxybenzohydrazide], the IC50 [1] was > 100 µM.

In the case of CC(C)(C)C1=CC(=NNC(=O)c2ccc([N+](=O)[O-])cc2)C=C(C(C)(C)C)C1=O [KGW44, N'-(3,5-di-tert-butyl-4-oxocyclohexa-2,5-dien-1-ylidene)-4-nitrobenzohydrazide], the “Predicted EH” value [2] is reported as 0.45, the half-life at 1 μM [2] is reported as 1.38 h and the microsomal CLint at 1 μM [2] is reported as 21 µL/min/mg. For the same molecule, the “parasite growth, % of control” value ([3]; HFF pre-treated 10 μM 24 h, washed, then infected, 5 days post-infection) was “no significant change in growth”, the IC50 [4] was > 100 µM and the “cPPB (% Bound)” value (human albumin) was 84.3 % Bound. The IC50 [5] was > 100 µM, the IC50 [6] was > 100 µM and the IC50 (PRU T. gondii) was 0.99 µM. For the same molecule, the solubility kinetic at 30 min [7] was < 1.6 µg/mL, the half-life at 1 μM [8] was 0.15 h and the microsomal CLint at 1 μM [8] was 99 µL/min/mg. For the same molecule, the IC50 [1] was > 100 µM, the activity at 10 µM (RH-dTom tachyzoites) was 60.3% and the “Ames Assay” value [9] was “neither compound was mutagenic; also recorded: Negative”. For the same molecule, the IC50 [10] was > 100 µM.

With CC(C)(C)C1=CC(=NNC(=O)c2c[nH]cn2)C=C(C(C)(C)C)C1=O [KGW45, N'-(3,5-di-tert-butyl-4-oxocyclohexa-2,5-dien-1-ylidene)-1H-imidazole-4-carbohydrazide] the “activity against RH T. gondii (in words)” value (RH T. gondii; RH strain) was “significantly weakened” and the IC50 [1] was > 100 µM.

In the case of CC(C)(C)C1=CC(=NNC(=O)c2ccc(C#N)cc2)C=C(C(C)(C)C)C1=O [KGW54, 4-cyano-N'-(3,5-di-tert-butyl-4-oxocyclohexa-2,5-dien-1-ylidene)benzohydrazide], the IC50 (RH T. gondii; read-out: RH T. gondii IC50, RH-dTom tachyzoites in HFF, fluorescence, day 5) is reported as 1.2 µM, the IC50 (PRU T. gondii) is reported as 2.2 µM and the IC50 [1] is reported as > 100 µM.

For CC(C)(C)C1=CC(=NNc2ccc([N+](=O)[O-])cc2[N+](=O)[O-])C=C(C(C)(C)C)C1=O [KGW59, 2,6-di-tert-butyl-4-(2-(2,4-dinitrophenyl)hydrazineylidene)cyclohexa-2,5-dien-1-one], the “Predicted EH” value [2] was 0.38, the half-life at 1 μM [2] was 1.85 h and the microsomal CLint at 1 μM [2] was 16 µL/min/mg. The activity at 10 µM ([3]; Toxoplasma gondii, HFF, read-out: parasite growth, % of control) was 30.2%, the IC50 [4] was > 100 µM and the IC50 [5] was > 100 µM. For the same molecule, the IC50 [6] was > 100 µM, the IC50 (PRU T. gondii) was 1.4 µM and the solubility kinetic at 30 min [7] was < 1.6 µg/mL. The “Predicted EH” value [8] was 0.50, the half-life at 1 μM [8] was 0.617 h and the microsomal CLint at 1 μM [8] was 46 µL/min/mg. For the same molecule, the “survivorship (in words)” value (ME49 strain T. gondii) was “significantly increased survivorship”, the IC50 [1] was > 100 µM and the “Ames Assay” value [9] was “neither compound was mutagenic; also recorded: Negative”. For the same molecule, the IC50 [10] was > 100 µM.

With CCOc1ccc(C(=O)NN=C2C=C(C(C)(C)C)C(=O)C(C(C)(C)C)=C2)cc1 [KGW64, N'-(3,5-di-tert-butyl-4-oxocyclohexa-2,5-dien-1-ylidene)-4-ethoxybenzohydrazide] the “activity against PRU T. gondii (in words)” value (PRU T. gondii) was “only weakly active”.

For CC(C)(C)C1=CC(=NNC(=O)c2cccnc2)C=C(C(C)(C)C)C1=O [KGW65, N'-(3,5-di-tert-butyl-4-oxocyclohexa-2,5-dien-1-ylidene)nicotinohydrazide], the “activity against PRU T. gondii (in words)” value (PRU T. gondii) was “completely inactive”.

With CC(C)(C)C1=CC(=NNC(=O)C2CCCCC2)C=C(C(C)(C)C)C1=O [KGW66, N'-(3,5-di-tert-butyl-4-oxocyclohexa-2,5-dien-1-ylidene)cyclohexanecarbohydrazide] the “activity against RH T. gondii (in words)” value (RH T. gondii; RH strain) was “abolished activity”.

In the case of Cc1ccc(C(=O)ON=C2C=C(C(C)(C)C)C(=O)C(C(C)(C)C)=C2)cc1 [KGW72, 2,6-di-tert-butyl-4-(((4-methylbenzoyl)oxy)imino)cyclohexa-2,5-dien-1-one], the “reduction of potency relative to KG8” value (RH T. gondii; RH strain) is reported as 6 fold and the IC50 [1] is reported as > 100 µM.

With CC1(C)CC(=NNC(=O)c2ccncc2)CC(C)(C)C1=O [KGW73, N'-(3,3,5,5-tetramethyl-4-oxocyclohexylidene)isonicotinohydrazide] the “activity against RH T. gondii (in words)” value (RH T. gondii; RH strain) was “inactive” and the IC50 [1] was > 100 µM.

For NNC(=O)c1ccncc1 [isoniazid], the “activity against T. gondii in vitro (in words)” value (T. gondii) is given as “inactive”.

Source: publication PMC6262783 (International Journal for Parasitology: Drugs and Drug …, 2018)
